What all share (assay type): functional
Experiment [1] relates to Staphylococcus aureus. The experiment can be described thus: Minimum inhibitory concentration against Staphylococcus aureus ATCC 29213. In short, it runs like this: (§1)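 Agar cup diffusion assay. Colonies from a fresh overnight culture were suspended in saline to 0.5 McFarland (10^8 CFU/mL). Mueller Hinton agar at 48 °C was seeded at 10^6 CFU/mL and poured, and holes were cut in it. Each hole received sample from a six-step dilution series between 0.25 and 125 µg/mL. After incubation, inhibition zone diameters were measured with an electronic caliper to estimate the MIC.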

The test system of experiment [2] is Staphylococcus aureus. Description: Minimum inhibitory concentration against Staphylococcus aureus ATCC 2977. The method, boiled down:
(§2)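 MIC by agar cup diffusion. Colonies from fresh overnight culture were suspended in saline to 0.5 McFarland (10^8 CFU/mL), and molten Mueller Hinton agar at 48 °C was seeded at 10^6 CFU/mL and poured. Wells each received 200 µL of one of six dilutions spanning 0.25–125 µg/mL. After incubation, inhibition zone diameters were measured by caliper. Strains came from ATCC or in-house clinical isolates.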

The test system of experiment [3] is Aspergillus niger. Description: Minimum inhibitory concentration against Aspergillus niger ATCC 16404.
In experiment [4] the test system is Streptococcus pyogenes. Description: Minimum inhibitory concentration against Streptococcus pyogenes EC. In short, it runs like this:
(§3)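 Streptococcal MICs were estimated by agar cup diffusion in Mueller Hinton agar supplemented with 5% sheep blood. The agar was seeded at 48 °C with 10^6 CFU/mL from a saline suspension at 0.5 McFarland. Cut holes were filled from six dilutions spanning 0.25–125 µg/mL. After incubation, growth-inhibition zone diameters were read with an electronic caliper.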

The subject of experiment [5] is Staphylococcus aureus. The experiment can be described thus: Minimum inhibitory concentration against meticilline and fus resistant Staphylococcus aureus CJ 234. The method, boiled down:
as §2

In experiment [6] the test system is Staphylococcus aureus. Description: Minimum inhibitory concentration against meticilline and rifampicin resistant Staphylococcus aureus CJ 234. In short, it runs like this:
as §2

In experiment [7] the test system is Cutibacterium acnes. The experiment can be described thus: Minimum inhibitory concentration against Propionibacterium acnes NCTC 737. The method, boiled down: as §1
In experiment [8] the test system is Corynebacterium xerosis. Description: Minimum inhibitory concentration against Corynebacterium xerosis NCTC 9755. The method, boiled down:
as §1

Experiment [9] concerns Staphylococcus aureus. The experiment can be described thus: Minimum inhibitory concentration against Staphylococcus aureus ATCC 6538P. The method, boiled down:
as §1

Experiment [10] in a line: Minimum inhibitory concentration against Saccharomyces cerevisiae ZZ 7.
For experiment [11], the system named is Streptococcus salivarius. Description: Minimum inhibitory concentration against Streptococcus salivarius EG 7 (gr.A). In short, it runs like this:
as §3

Experiment [12] deals with Bacillus cereus. The experiment can be described thus: Minimum inhibitory concentration against Bacillus cereus ATCC 10876. In short, it runs like this: as §1
Experiment [13] has as its system Escherichia coli. The experiment can be described thus: Minimum inhibitory concentration against Escherichia coli HA 44. In short, it runs like this:
as §1

Experiment [14] deals with Enterococcus faecium. Description: Minimum inhibitory concentration against Streptococcus faecium EI 119. The method, boiled down:
as §3

Experiment [15] relates to Staphylococcus epidermidis. The experiment can be described thus: Minimum inhibitory concentration against Staphylococcus epidermidis ATCC 12228. In short, it runs like this: as §1
The test system of experiment [16] is Candida albicans. Description: Minimum inhibitory concentration against Candida albicans ATCC 10231.
The test system of experiment [17] is Staphylococcus aureus. Description: Minimum inhibitory concentration against meticilline resistant Staphylococcus aureus CJ 232. The method, boiled down: as §2
Experiment [18] relates to Micrococcus luteus. Description: Minimum inhibitory concentration against Micrococcus luteus ATCC 9341. The method, boiled down: as §1
Experiment [19] has as its system Streptococcus equi subsp. zooepidemicus. The experiment can be described thus: Minimum inhibitory concentration against Streptococcus zooepidermidis ED (gr.C). In short, it runs like this: as §3
Experiment [20] has as its system Clostridium perfringens. The experiment can be described thus: Minimum inhibitory concentration against Clostridium perfringens KT 13. In short, it runs like this: as §2
The subject of experiment [21] is Streptococcus thermophilus. The experiment can be described thus: Minimum inhibitory concentration against Streptococcus thermophilus EG 5. In short, it runs like this:
as §3

Experiment [22] in a line: Minimum inhibitory concentration against Streptococcus. species EF 6. Conditions: Bacteria. In short, it runs like this:
as §3

In brackets after ≈: the same amount, converted by molar mass.

What is called MIC is the lowest concentration that inhibits growth of the organism.

Regarding `CC(=O)O[C@H]1C[C@@]2(C)[C@@H](CC(O)[C@H]3[C@@]4(C)CCC(O)C(C)[C@@H]4CC[C@]32C)/C1=C(\CCC=C(C)C)C(=O)O` (some centres not stated), the MIC is 0.007 µg/mL (≈ 0.0135 µM) in experiment [1]; 0.006 µg/mL (≈ 0.0116 µM) in experiment [2]; 16 µg/mL (≈ 31 µM) in experiment [3]; 4 µg/mL (≈ 7.74 µM) in experiment [4]; over 125 µg/mL in experiment [5]; 0.006 µg/mL (≈ 0.0116 µM) in [6]. In addition, the MIC in experiment [7] was found to be 0.003 µg/mL (≈ 0.00581 µM); in experiment [8], 0.01 µg/mL (≈ 0.0194 µM); in [9] it was 0.007 µg/mL (≈ 0.0135 µM); in experiment [10], 4 µg/mL (≈ 7.74 µM); in experiment [11] it was 4 µg/mL (≈ 7.74 µM); in experiment [12], 4 µg/mL (≈ 7.74 µM). For the same molecule, the MIC in experiment [13] is over 125 µg/mL; in experiment [14], 0.01 µg/mL (≈ 0.0194 µM); in experiment [15], 0.0007 µg/mL (≈ 0.00135 µM); in experiment [16] it was 16 µg/mL (≈ 31 µM); in [17], 0.015 µg/mL (≈ 0.029 µM); in [18] it was 1 µg/mL (≈ 1.94 µM). Moreover, the MIC in experiment [19] worked out at 16 µg/mL (≈ 31 µM); in experiment [20], 16 µg/mL (≈ 31 µM); in [21], 4 µg/mL (≈ 7.74 µM); in experiment [22] it was 4 µg/mL (≈ 7.74 µM).

For the molecule `CC(=O)O[C@H]1C[C@@]2(C)C(CC(O)[C@H]3[C@@]4(C)CCC(O)C(C)C4CC[C@@]32C)[C@@H]1[C@H](CCCC(C)C)C(=O)O` (some centres not stated), the MIC in experiment [1] was 2 µg/mL (≈ 3.84 µM); in experiment [2], 4 µg/mL (≈ 7.68 µM); in experiment [3], 16 µg/mL (≈ 30.7 µM); in experiment [4] it was over 125 µg/mL; in [5] it was over 125 µg/mL; in experiment [6] it was 0.9 µg/mL (≈ 1.73 µM). For the same molecule, the MIC is 4 µg/mL (≈ 7.68 µM) in [7]; 4 µg/mL (≈ 7.68 µM) in experiment [8]; 4 µg/mL (≈ 7.68 µM) in experiment [9]; over 125 µg/mL in experiment [10]; over 125 µg/mL in experiment [11]; over 125 µg/mL in [12]. The MIC in experiment [13] is over 125 µg/mL; in experiment [14], 16 µg/mL (≈ 30.7 µM); in [15], 3.8 µg/mL (≈ 7.3 µM); in experiment [16], over 125 µg/mL; in [17], 4 µg/mL (≈ 7.68 µM); in [18], over 125 µg/mL. Further, the MIC in experiment [19], in experiment [20], in [21] and in experiment [22] was over 125 µg/mL in each case.

Take `CC(=O)O[C@H]1C[C@@]2(C)C(CC(O)[C@H]3[C@@]4(C)CCC(O)C(C)C4CC[C@@]32C)C1[C@@H](CCC=C(C)C)C(=O)O` (some centres not stated): the MIC in experiment [1] was over 125 µg/mL; in experiment [2], over 125 µg/mL; in [4] it was over 125 µg/mL; in experiment [5] it was over 125 µg/mL; in experiment [6] it was over 125 µg/mL; in experiment [7] it was 4 µg/mL (≈ 7.71 µM). Besides, the MIC in experiment [8], in experiment [9], in [10], in [11], in experiment [12] and in experiment [13] was over 125 µg/mL throughout. Further, the MIC in experiment [14], in experiment [15], in [16], in experiment [17], in experiment [18] and in experiment [19] was over 125 µg/mL in each case. In addition, the MIC in experiment [20], in experiment [21] and in experiment [22] was over 125 µg/mL each time.

As to `CC(=O)O[C@H]1C[C@@]2(C)C(CC(O)[C@H]3[C@@]4(C)CCC(O)C(C)C4CC[C@]32C)C1[C@H](CCC=C(C)C)C(=O)O` (some centres not stated), the MIC in experiment [1] is 0.01 µg/mL (≈ 0.0193 µM); in experiment [2], 0.03 µg/mL (≈ 0.0578 µM); in [3] it was 64 µg/mL (≈ 123 µM); in experiment [4] it was 16 µg/mL (≈ 30.8 µM); in experiment [5], over 125 µg/mL; in experiment [6], 0.03 µg/mL (≈ 0.0578 µM). Further, the MIC in [7] is 0.03 µg/mL (≈ 0.0578 µM); in experiment [8], 0.03 µg/mL (≈ 0.0578 µM); in experiment [9], 0.012 µg/mL (≈ 0.0231 µM); in experiment [10] it was 4 µg/mL (≈ 7.71 µM); in experiment [11], 4 µg/mL (≈ 7.71 µM); in experiment [12], 1 µg/mL (≈ 1.93 µM). For the same molecule, the MIC in experiment [13] was over 125 µg/mL; in [14], 0.025 µg/mL (≈ 0.0482 µM); in experiment [15], 0.01 µg/mL (≈ 0.0193 µM); in experiment [16], 64 µg/mL (≈ 123 µM); in [17] it was 0.03 µg/mL (≈ 0.0578 µM); in [18] it was 1 µg/mL (≈ 1.93 µM). The MIC in [19] came to 16 µg/mL (≈ 30.8 µM); in [20] it was 16 µg/mL (≈ 30.8 µM); in [21], 16 µg/mL (≈ 30.8 µM); in experiment [22], 4 µg/mL (≈ 7.71 µM).

For the origin of these results see ChEMBL document CHEMBL1134596, “Synthesis and conformational analysis of fusidic acid side chain derivatives in relation to antibacterial activity” (2001).
